Paper PMC3983356 (The Journal of Physical Chemistry. B, 2014)
Several values for one entry are separate records, joined by “and”; a condition that tells them apart may be missing. Identical values can stand only once. Like-named read-outs stand apart in the source and are kept apart here.

Key:
[1] = Critical micelle concentration by DPH fluorimetric method; type: physicochemical
Method in brief: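 Fluorimetric CMC determination: 10 μL of 1 mM diphenylhexatriene (DPH) in tetrahydrofuran added to test detergent serially diluted in ECS (pH 7.45, HEPES-buffered saline with glucose). Excitation 358 nm, emission scanned 400–500 nm. CMC taken at the sharp rise in fluorescence as DPH enters micelles.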

HEK 293A cells [2] = experiment: Ensemble whole cell patch clamp; type: cell-based; conditions: for change in membrane conductivity compared to ECS controls: 0.004 and 0.04 mM SDS, 0.0001 and 0.001 mM CTAB; for concentration at which increased membrane permeability is induced: current change 900 s after exposure, superfusion
HEK293A cells = experiment: XTT assay; type: cell-based; conditions: 20 min
Method in brief: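 HEK293A cells were seeded at 100000 cells/well and incubated overnight at 37 °C, 5% CO2. Cells were exposed 20 min to test compound in ECS, or to ECS alone, then the supernatant was replaced with PBS. XTT reagent (solution A:B, 50:1) was added and incubated 2 h at 37 °C. A490 minus A690 was read, and % viability was expressed relative to ECS-treated cells.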

HEK 293A cells [3] = type: cell-based; conditions: for reversal of increased conductivity at end of experiment (600 s): 0.2 mM SDS 30 s exposure, 0.1 mM CTAB 10 s, 0.137 mM ORB 10 s; for reversibility of increased permeability induced within 10 s of exposure: 0.2 mM SDS, 0.1 mM CTAB, 0.137 mM ORB, 15 min after exposure
Method in brief: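 IonFlux 16 whole-cell patch clamp of HEK 293A cells in ECS at sub-solubilising test concentrations, applied for 10, 30 or 300 s. Exposure was followed by ECS perfusion for 900 s. Membrane current was tracked for reversal. Controls were ECS alone or ECS + 5% DMSO, the vehicle for the rhodamine lipid probe.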

HEK 293A cells [4] = type: cell-based; conditions: for Dw ± standard error (detergent in water, intercept): quiescent, onset of increased permeability; for partition constant K [lower bound, upper bound]: range from error in Rb and intercept
Method in brief: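 HEK 293A cells (passages 12–17) detached with detachin, rested in serum-free medium, then 1.5, 5, 10 or 15 million cells in ECS incubated 15 min with graded detergent. Cells were pelleted at 1000 rpm, resuspended in ECS and patched on an IonFlux 16 ensemble whole-cell system with K-aspartate intracellular solution. Time-averaged current over the first 4 min served as the permeability read-out. Detergent giving a 1 nA rise ×15 estimated the onset. Onset concentration vs lipid concentration was fitted linearly: slope Rb, intercept Dw.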

HEK 293A cells [5] = experiment: Quiescent partitioning experiment with trypan blue assay; type: cell-based; conditions: range from error estimate
Method in brief: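 Cationic detergent only. HEK 293A cells in ECS were pretreated 15 min with graded detergent concentrations as in the patch-clamp partitioning protocol. Trypan blue exclusion, not patch clamp, served as the membrane-permeability marker. Onset concentration was plotted against cellular lipid concentration and fitted linearly (slope Rb, intercept Dw). K was derived from R and Dw and reported as a range.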

[6] = POPC vesicles; cited from earlier work
HEK 293A cells [7] = experiment: Fluorescence microscopy of patched cells; type: cell-based; conditions: ORB at all three concentrations, 10 min
[8] = POPC/POPG vesicles; cited from earlier work
[9] = depending on size, composition of vesicles and temperature; cited from earlier work
[10] = 0.004–0.04 mM SDS, 0.0001–0.001 mM CTAB
[11] = 0.2 and 2 mM SDS, 0.1, 1 and 10 mM CTAB, 0.035, 0.14 and […] ORB
[12] = 2 mM SDS, 1 and 10 mM CTAB, 1.37 mM ORB
[13] = 0.004–0.2 mM SDS, 0.001–0.1 mM CTAB, 0.0137–0.137 mM ORB

| Structure (SMILES) | critical micelle concentration (CMC) in ECS [1] | CMC in water [1] [mM] | time of onset of current increase after compound release (HEK 293A cells [2]; 0.2 mM SDS, 0.1 mM CTAB) | group of current traces (HEK 293A cells [2]; 0.2 mM SDS, 0.1–10 mM CTAB) | time of onset of current increase after compound release (HEK 293A cells [2]; 2 mM SDS, 1 mM CTAB) [s] | change in membrane conductivity compared to ECS controls (HEK 293A cells [2]) | group of current traces (HEK 293A cells [2]; [10]) | change in membrane current compared to ECS controls (HEK 293A cells [2]; [11]) | concentration at which increased membrane permeability is induced (HEK 293A cells [2]) [µM] | metabolic activity of exposed cells (XTT) (HEK293A cells; [12]) | metabolic activity of exposed cells (XTT) (HEK293A cells; [13]) | reversal of increased conductivity at end of experiment (600 s) (HEK 293A cells [3]) | reversibility of increased permeability induced within 10 s of exposure (HEK 293A cells [3]) | Dw ± standard error (detergent in water, intercept) (HEK 293A cells [4]) | partition constant K [lower bound, upper bound] (HEK 293A cells [4]) | partition constant K [6] [M^–1] | other results |
| --- | --- | --- | --- | --- | --- | --- | --- | --- | --- | --- | --- | --- | --- | --- | --- | --- | --- |
| CCCCCCCCCCCCCCCC[N+](C)(C)C [CTAB, cetyltrimethylammonium bromide] | 0.03 to 0.06 mM and ~0.06 mM | 1 to 2 | 2 to 3 s and 1 to 3 s | 2 | 1 | did not cause a change in conductance | 1 | rapid increase in membrane current | 10 | reduced metabolic activity | do not show a loss in metabolic activity | not reversed | not reversible for over 15 min | 4.2 ± 2.8 | 29000–476000 M^–1 | 350000 | current eventually reached as fraction of open channel current (HEK 293A cells [2]; 0.01 mM CTAB): 1/3; change in membrane current compared to ECS controls (HEK 293A cells [2]; 0.01 mM CTAB (below CMC)): slow increase in current; time of onset of current increase after compound release (HEK 293A cells [2]; 10 mM CTAB): 1 s; partition constant K range (trypan blue assay) (HEK 293A cells [5]): 37000 to 67000 M^–1 |
| CCCCCCCCCCCCCCCCCCOC(=O)c1ccccc1-c1c2ccc(=[N+](CC)CC)cc-2oc2cc(N(CC)CC)ccc12.[Cl-] [ORB, octadecyl rhodamine B] | – | – | – | – | – | – | – | increased the membrane current significantly | – | reduced metabolic activity | do not show a loss in metabolic activity | not reversed | not reversible for over 15 min | 7.3 ± 3.1 | 24000–99000 M^–1 | – | change in membrane current compared to controls (HEK 293A cells [2]; 0.014 (0.0137) mM ORB): significantly different from the ECS control but not 0.007 mM ORB; state of cells after ORB exposure (ORB fluorescence) (HEK 293A cells [7]): fluorescent and intact |
| CCCCCCCCCCCCOS(=O)(=O)[O-].[Na+] [SDS, sodium dodecyl sulfate] | 0.8 to 1 mM and ~0.8 mM | 6 to 8 | 2 to 3 s | 2 | 1 | does not result in an increase in conductivity | 1 | initial sharp increase in current | 200 | reduced metabolic activity | do not show a loss in metabolic activity | not reversed | not reversible for over 15 min | 29 ± 10 | 16300–39200 M^–1 | 33000 | duration of initial change in current (HEK 293A cells [2]; 0.2 mM SDS): 3 to 4 s; duration of subsequent slow current increase (HEK 293A cells [2]; 0.2 mM SDS): 67 ± 25 s; current reached at the end of 15 min (HEK 293A cells [2]; 0.2 mM SDS, total current of 20 cells): ~50 nA; final current level (HEK 293A cells [2]; 2 mM SDS): eventually reached open channel current levels; group of current traces (HEK 293A cells [2]; 2 mM SDS): 3; time to reach open channel current (HEK 293A cells [2]; 2 mM SDS, except one trace that took 871 s): 120 ± 61 s; time within which large and sudden increase in conductivity occurs (HEK 293A cells [2]; 0.2 and 2 mM SDS): 1 to 3 s; partition constant K [8]: 37000 M^–1; partition constant K [9]: 12500 to 70000 M^–1 |
